The source made the active and inactive calls. The rule behind the calls is not given here.
How the values were obtained:
[1] = Binding affinity to the recombinant SARS-Cov-2 Spike protein subunit S1 by QCM-D measurement; parameters: species or system Severe acute respiratory syndrome coronavirus 2
Method in brief: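 Peptides were thiolated and coated onto 5 MHz gold QCM-D sensors for 30 min at room temperature. Recombinant S1 protein then flowed over as mobile phase at 300 μL/min, 37 °C, in PBS. Kd came from nonlinear regression of saturated binding mass (Δm) against […] (nM).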

A549 [2] = assay: Cytotoxicity against human A549 cells assessed as cell viability at 0.001 to 100 uM measured after 48 hrs using CCK-8 assay; format: cell-based; details: a549, 48 h, dose 0.001-100 µM
Method in brief: (§1)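 A549 cells were grown in McCoy-5A with 10% FBS. They were exposed to peptides at 1 nM–100 μM (tenfold steps) for 48 h, with medium alone as control. After a PBS wash, CCK-8 was added and incubated at 37 °C. OD was read at 450/630 nm and normalised to control, n = 3.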

293T/ACE2 [3] = assay: Cytotoxicity against human 293T/ACE2 cells assessed as cell viability at 0.001 to 100 uM measured after 48 hrs using CCK-8 assay; format: functional, cell-based; details: dose 0.001-100 µM
Method in brief: as §1, with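 “293T-ACE2⁺” for “A549”, “high-glucose DMEM” for “McCoy-5A”, “FBS and 500 μg/mL hygromycin.” for “FBS.”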

A549 [4] = assay: Inhibition of recombinant SARS-Cov-2 Spike protein subunit S1 binding to human A549 cells preincubated for 1 hr by Western blot analysis; format: cell-based; details: Severe acute respiratory syndrome coronavirus 2
Method in brief: (§2)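 Recombinant S1 protein was preincubated with peptides for 1 h at 37 °C, then added to A549 or 293T-ACE2⁺ cells for 1 h. Cells were washed, lysed in RIPA with PMSF and phosphatase inhibitor, and equal protein was run on SDS-PAGE. Blots on PVDF were probed with anti-S1 rabbit pAb, with ACTB as loading reference, and detected by chemiluminescence.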

293T/ACE2 [5] = assay: Inhibition of recombinant SARS-Cov-2 Spike protein subunit S1 binding to human 293T/ACE2 cells preincubated for 1 hr by Western blot analysis; format: cell-based; details: Severe acute respiratory syndrome coronavirus 2; method in brief: as §2
293T/ACE2 [6] = assay: Inhibition of Spike protein subunit S in SARS-CoV-2 pseudovirus assessed as inhibition of infection in human 293T/ACE2 cells by measuring decrease in luciferase activity at 0.000001 to 100 uM pretreated for 1 hr; format: cell-based; details: Severe acute respiratory syndrome coronavirus 2, dose lower 1e-06 µM, dose upper 100.0 µM
Method in brief: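 The pseudovirus was HIV-1-based, bought ready-made, and carried S protein with luciferase and GFP reporters. It was pre-mixed with serially diluted peptides (1 pM–100 μM) for 1 h at 37 °C, then added to 293T-ACE2⁺ cells for 1 h. Medium was then replaced, followed by 47 h further culture. Infection rate was derived from luciferase activity.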

293T/ACE2 [7] = assay: Inhibition of Spike protein subunit S in SARS-CoV-2 pseudovirus assessed as inhibition of infection in human 293T/ACE2 cells by measuring decrease in fluorescence intensity at 0.000001 to 100 uM pretreated for 1 hr; format: cell-based; details: Severe acute respiratory syndrome coronavirus 2, dose lower 1e-06 µM, dose upper 100.0 µM
Method in brief: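 A bought-in HIV-1-based S-pseudotyped reporter virus expressing GFP was preincubated with serially diluted peptides for 1 h at 37 °C. It was then applied to 293T-ACE2⁺ cells for 1 h and replaced with fresh medium, followed by 47 h more culture. Cellular GFP fluorescence intensity was observed.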

Substance: H-GDGVYYPRDVFDSSVLDSTQR-OH
- Kd [1]: 0.0056 µM
- Activity (A549 [2]): Non-Toxic
- Activity (293T/ACE2 [3]): Not toxic
- inhibition (A549 [4]): Active
- inhibition (293T/ACE2 [5]): Active
- inhibition (293T/ACE2 [6]): Active
- inhibition (293T/ACE2 [7]): Active

Substance: H-GDLFDDSNLDPFRDRISTRR-OH
- Kd [1]: 0.0375 µM
- Activity (A549 [2]): Non-Toxic
- Activity (293T/ACE2 [3]): Not toxic
- inhibition (A549 [4]): Active
- inhibition (293T/ACE2 [5]): Active
- inhibition (293T/ACE2 [6]): Active
- inhibition (293T/ACE2 [7]): Active

Substance: H-GDRIARTTRAVDRPQTLRR-OH
- Kd [1]: 0.0769 µM
- Activity (A549 [2]): Non-Toxic
- Activity (293T/ACE2 [3]): Not toxic
- inhibition (A549 [4]): Active
- inhibition (293T/ACE2 [5]): Active
- inhibition (293T/ACE2 [6]): Active
- inhibition (293T/ACE2 [7]): Active

From ChEMBL document CHEMBL5029161, “Synthetic Neutralizing Peptides Inhibit the Host Cell Binding of Spike Protein and Block Infection of SARS-CoV-2” (J Med Chem, 2021)
